# UCH37 inh – inhibitors of human deubiquitinating enzyme UCH37; Q9Y5K5; purified proteasome/UCH37, Ub-AMC cleavage fluorescence; inhibition, % (no concentration beside the values); 330,000 compounds, 0.33% hits; AID 588478;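 active = mean inhibition over replicate wells above about 20%, limit read from the data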;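 note: 0% = compound-free wells with enzyme and 100% = wells lacking proteasome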
#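 Test system – human UCH37 enzyme supplied as purified proteasome complex · Incubation – 30 min preincubation with enzyme, 25 min cleavage at room temperature · Detection – AMC fluorescence from Ub-AMC cleavage, excitation 355 nm, emission 460 nm · Benchmarks – no-proteasome wells (full inhibition) and compound-free wells (no inhibition)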
# A3G deaminase – inhibitors of human APOBEC3G DNA deaminase. Q9HC16. recombinant A3G, ssDNA deamination FAM/TAMRA fluorescence. inhibition, % at 20 µM. 330,000 compounds, 0.28% hits. AID 493012;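 active = inhibition of at least 40% at 20 µM, with no more than 30% in the related APOBEC3A deaminase screen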;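 note: plate controls were DMSO wells with A3G for no effect and wells lacking A3G enzyme for full effect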
# AHR act – activates the human aryl hydrocarbon receptor. P35869. AHR-responsive luciferase reporter cells, luminescence. activation, % at 5 µM. 320,000 compounds, 2.5% hits. AID 2796; in the data active = activation above about 47%;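 note: 0% = vehicle wells and 100% = reference agonist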
# Target sequence (P35869 whole entry, looked up): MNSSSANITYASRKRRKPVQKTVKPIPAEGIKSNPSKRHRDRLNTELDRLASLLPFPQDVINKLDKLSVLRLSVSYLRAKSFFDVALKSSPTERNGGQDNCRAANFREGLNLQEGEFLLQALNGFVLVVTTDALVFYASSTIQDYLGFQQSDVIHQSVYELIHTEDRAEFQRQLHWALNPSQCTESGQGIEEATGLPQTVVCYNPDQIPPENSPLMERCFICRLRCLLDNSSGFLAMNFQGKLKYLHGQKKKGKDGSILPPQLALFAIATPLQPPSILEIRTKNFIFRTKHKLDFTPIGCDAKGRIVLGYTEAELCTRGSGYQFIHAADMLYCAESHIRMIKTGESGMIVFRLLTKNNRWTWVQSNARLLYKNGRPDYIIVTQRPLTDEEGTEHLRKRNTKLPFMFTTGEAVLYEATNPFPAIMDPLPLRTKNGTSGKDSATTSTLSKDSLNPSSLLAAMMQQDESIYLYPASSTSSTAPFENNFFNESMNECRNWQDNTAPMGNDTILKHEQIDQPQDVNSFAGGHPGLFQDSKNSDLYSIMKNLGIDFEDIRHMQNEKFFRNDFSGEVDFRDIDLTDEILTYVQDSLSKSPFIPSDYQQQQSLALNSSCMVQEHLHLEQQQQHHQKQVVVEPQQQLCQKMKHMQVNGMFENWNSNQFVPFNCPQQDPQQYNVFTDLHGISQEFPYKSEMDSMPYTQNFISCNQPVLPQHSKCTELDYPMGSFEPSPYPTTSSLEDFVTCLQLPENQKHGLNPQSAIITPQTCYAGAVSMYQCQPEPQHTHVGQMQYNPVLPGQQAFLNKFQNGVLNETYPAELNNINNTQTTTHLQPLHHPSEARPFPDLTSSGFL
# A3A deaminase – blocks human APOBEC3A ssDNA deamination; P31941; recombinant A3A, FAM/TAMRA ssDNA deamination fluorescence; inhibition, % at 20 µM; 330,000 compounds, 0.41% hits; AID 493011;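 active = at least 40% inhibition at 20 µM here, with at most 30% in a related deaminase screen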;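 note: plate controls were A3A with DMSO for no effect and wells lacking A3A enzyme for full effect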
# PolyA inh – inhibitors of polyadenylation in S. cerevisiae | S. cerevisiae SKY197-pL101 polyadenylation reporter, beta-gal luminescence; efflux-impaired pdr1/pdr3 knockout yeast; score 100 = 6 SD above DMSO | activity score, % at 12 µM | 300,000 compounds, 0.02% hits;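 active = lowest replicate activity score at least 50, where 100 means six control SD above control mean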;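 note: yeast exposed to compound for 9 h at 30 °C; higher score means more reporter readthrough which indicates perturbed polyadenylation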
# Arr AP2 block – human beta-arrestin and AP2 interaction inhibition; FITC-arrestin peptide / GST-AP2 beads, flow cytometry; AP2 beta2 appendage carries R879A mutation; inhibition, % at 10 µM; 340,000 compounds, 0.31% hits; AID 504490;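 active = inhibition above a set limit, near 3 SD of compounds lacking own fluorescence, cut at about 54% in these data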;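 note: plate controls were DMSO wells for no effect and 5 µM unlabelled arrestin peptide for full effect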
#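 System: GST-AP2 R879A glutathione beads | Also added: FITC-arrestin peptide, 50 nM | Times: 12 min plus 1 h, RT | Signal: Bead flow cytometry, FITC channel | Buffer or medium: PBS with 0.05% Tween 20 and 0.1% BSA | Read-out basis: Percent drop in bead-associated FITC signal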
# Numbers without * were called inactive; . = no result given. Rows were chosen to be rich in hits. Some 3.4% of all compounds tested hit in one or more screens of this group.
SMILES,UCH37 inh,A3G deaminase,AHR act,A3A deaminase,PolyA inh,Arr AP2 block
CC1=C(C(=O)Nc2ccc(C)cc2)C(c2ccco2)NC(=O)N1 (stereo not drawn),-1,-2,2,5,-1,19
CCn1c(O)c(N=NC(=O)CNc2cccc(C)c2)c2ccccc21,8,-15,26,-6,-8,5
COc1ccc2c(C)cc(N3CCN(c4ccc(F)cc4)CC3)nc2c1,1,-1,69*,-2,-4,0
Cc1cc(C(=O)COc2ccccc2[N+](=O)[O-])c(C)n1C1CC1,3,-4,63*,-2,-19,6
CCC(=O)Nc1ccc(N2CCOCC2)c(S(=O)(=O)Nc2ccc(Cl)cc2)c1,1,37,-1,2,.,-1
S=C(NCc1ccco1)NN=Cc1ccncc1,7,.,.,.,.,.
N#Cc1ccccc1C=NNc1nc(-c2ccccc2)c2cc(Br)ccc2n1,0,.,.,.,.,.
COc1cc(C=NNC(=O)c2ccc(O)cc2)ccc1OCC(=O)N1CC(C)OC(C)C1 (stereo not drawn),5,.,.,.,.,.
Cc1[nH]c2ccccc2c1C(=O)COc1ccccc1F,3,-6,63*,-4,18,35
O=C1C2C3C=CC(C3)C2C(=O)N1c1ccc2ccccc2n1 (stereo not drawn),32*,-5,0,-15,0,-10
COc1cc(-c2nc3c4ccccc4nc(=S)n3[nH]2)cc(OC)c1OC,6,-12,71*,-10,-3,-6
CCn1c(CNc2ccc(Cl)cc2)nnc1SCc1ccc(C)cc1,4,5,50*,4,-12,0
Cc1ccccc1-c1nnc(-c2ccccc2)o1,0,0,30,-1,-9,-14
CCCCOc1ccccc1NC(=O)c1ccco1,-1,-4,-2,-2,-8,-8
COc1ccccc1-c1sc2cc3c(cc2c1C#CCO)OCO3,2,-10,67*,-5,.,8
CCC(=O)Nc1ccc(-c2nn3c(C)nnc3s2)cc1C,1,0,54*,0,6,-1
CC1(C)CCC(=O)N2CC[C@H]3C[C@H](OC(=O)Nc4ccccc4)C[C@@H]1[C@H]32,2,-8,8,-4,13,5
CCOC(=O)c1ccc(-c2c(-c3ccccc3OC)sc3cc4c(cc23)OCO4)cc1F,-9,-14,48*,-6,.,12
FC(F)(F)c1ccc(C2NCCc3sccc32)cc1 (stereo not drawn),0,-1,65*,1,3,5
CCc1ccc(OCC(=O)NN=C(C)c2ccc(O)cc2O)cc1,17,.,.,.,.,.
N#CC1=C(N)NC(SCC(=O)c2ccc(Br)cc2)=C(C#N)C12CCCCC2,3,-5,36,1,-21,8
COc1cc([N+](=O)[O-])cc(C=NNC(=O)C(O)(c2ccccc2)c2ccccc2)c1O,12,.,.,.,.,.
COc1cc(/C=C(/C(=O)c2cccs2)c2nc3ccccc3[nH]2)ccc1O,4,3,57*,3,0,-2
CCCN(CCC)C(=O)c1cc(-c2ccc3c(c2)OCO3)nc2ccccc12,-59,-3,66*,0,-27,8
Cc1ccc(-c2cc(C(=O)N/N=C/c3c(C)nn(C)c3C)c3ccccc3n2)cc1C,.,2,61*,2,2,10
SMILES,UCH37 inh,A3G deaminase,AHR act,A3A deaminase,PolyA inh,Arr AP2 block
Oc1ccc(/C=N/NC(=S)Nc2cccnc2)c(O)c1,.,-5,60*,2,-3,7
Cc1[nH]c2ccccc2c1C(=O)CSc1ccccn1,-1,4,53*,6,10,1
CSc1ccc(C2c3[nH]c4ccccc4c3CCN2C(=O)c2cc(C)n(C)n2)cc1 (stereo not drawn),.,-10,49*,-4,-5,.
O=Cc1c(-c2ccccc2)nc2ccccn12,2,0,89*,5,-35,10
C/C(C=NNC(=O)CN1CCN(Cc2ccccc2)CC1)=C\c1ccco1,8,.,.,.,.,.
O=C(N/N=C/c1cn(-c2ccccc2)nc1-c1cc2ccccc2o1)c1c[nH]c2ccccc12,.,-5,109*,-2,-14,36
CCCC12CN3CCN(CC(C3)C1=NNC(=O)c1ccc(F)cc1)C2,1,.,.,.,.,.
Cc1ccccc1C(=O)NN=Cc1ccc(OCC(=O)N2CCCCC2)cc1,2,.,.,.,.,.
COc1ccc(CNC(=O)c2cnn3c(C(F)F)cc(C)nc23)cc1OC,2,-9,52*,-1,14,1
Cn1ccnc1SCC(=O)n1c2c(c3ccccc31)CCCC2,4,-2,72*,0,-16,0
CC(=NNC(=O)Cc1csc(N2CCOCC2)n1)c1ccccc1,4,.,.,.,.,.
Cc1cc(C)nc(NC(=O)c2ccc(C)c([N+](=O)[O-])c2)n1,1,-7,72*,-3,-2,13
NNC(=O)c1sc(-c2ccc(Cl)cc2)cc1N,-7,2,48*,2,8,-9
S=C(Nc1ccccc1)Nc1nc2ccccc2n1CCOc1ccc(Cl)cc1,2,-6,55*,1,24,-4
Clc1ccccc1-c1nc2ccccc2c2nc3ccccc3n12,-6,-5,2,-2,-30,4
CC(/C=N/Nc1nnc2c(n1)[nH]c1ccccc12)=C\c1ccco1,.,18,73*,6,12,-24
O=C(Nc1ccccc1)c1ccc(=O)n(Cc2cccc(Cl)c2)c1,3,-8,21,-4,1,20
CCn1nc(NC(=O)c2cccnc2)c2cc3ccccc3nc21,-20,-5,64*,-2,-6,5
Fc1cccc(/C=N/Nc2nncc3ccccc23)c1,.,-3,55*,2,1,22
Oc1cccc(Nc2ncnc3ccccc23)c1,7,6,10,-1,18,-4
COc1ccccc1N1CCN(C(=O)CCNS(=O)(=O)c2ccc(Br)s2)CC1,2,-3,5,0,91*,-8
CCOc1ccc(OCCC(=O)N2CCN(S(=O)(=O)c3ccc(OCC)cc3)CC2)cc1,0,-8,0,4,1,21
CSCCC(NC(=O)c1ccc(Cl)cc1)C(=O)OCC(=O)Nc1cc(Cl)ccc1C#N (stereo not drawn),-2,-5,56*,-3,-4,-14
CN(C)c1ccc(/C=C(\NC(=O)c2ccccc2)C(=O)N/N=C/c2ccc(C(=O)O)cc2)cc1,.,-10,1,-3,7,0
COc1ccccc1NC(=O)c1ccc2nc(C)c(C)nc2c1,2,-6,9,-2,1,-5
COc1ccccc1C(=O)O/N=C(\N)c1ccccn1,1,-3,32,1,-5,20
CC(=O)c1cccc(NC(=O)c2ccc(N(C)S(=O)(=O)c3ccc(C)cc3)cc2)c1,2,-7,48*,-8,12,32
CC1=NN(c2ccccc2)C(=O)/C1=C/c1c(O)n(-c2ccc(F)c(Cl)c2)[nH]c1=O,9,-3,49*,3,-10,.
NC(=S)NN=Cc1ccc2c(c1)OCCO2,5,.,.,.,.,.

# Screening results deposited in PubChem BioAssay by several laboratories.
